Source: ChEMBL document CHEMBL4765248, “Design, synthesis, biological evaluation and molecular docking study of novel thieno[3,2-d]pyrimidine derivatives as potent FAK inhibitors” (Eur J Med Chem, 2020)

What was measured:
[1] = system: MDA-MB-231; assay: Induction of cell cycle arrest in human MDA-MB-231 cells assessed as accumulation of cells at G0/G1 phase at 0.1 uM measured after 48 hrs by PI staining based flow cytometry method (reference value: 43.43%); format: functional
[2] = molecular target: T1, Focal adhesion kinase 1 (Homo sapiens, UniProt Q05397); assay: Inhibition of GST-tagged full length human FAK expressed in baculovirus expression system at 1 uM by Selectscreen kinase assay
Procedure, shortened: (§1)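 Single-point screen at 1 μM final against a panel of 25 kinases using a commercial profiling service; mean of three independent experiments each run in triplicate.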
Target sequence in this assay (Q05397 2-1052 limits assumed): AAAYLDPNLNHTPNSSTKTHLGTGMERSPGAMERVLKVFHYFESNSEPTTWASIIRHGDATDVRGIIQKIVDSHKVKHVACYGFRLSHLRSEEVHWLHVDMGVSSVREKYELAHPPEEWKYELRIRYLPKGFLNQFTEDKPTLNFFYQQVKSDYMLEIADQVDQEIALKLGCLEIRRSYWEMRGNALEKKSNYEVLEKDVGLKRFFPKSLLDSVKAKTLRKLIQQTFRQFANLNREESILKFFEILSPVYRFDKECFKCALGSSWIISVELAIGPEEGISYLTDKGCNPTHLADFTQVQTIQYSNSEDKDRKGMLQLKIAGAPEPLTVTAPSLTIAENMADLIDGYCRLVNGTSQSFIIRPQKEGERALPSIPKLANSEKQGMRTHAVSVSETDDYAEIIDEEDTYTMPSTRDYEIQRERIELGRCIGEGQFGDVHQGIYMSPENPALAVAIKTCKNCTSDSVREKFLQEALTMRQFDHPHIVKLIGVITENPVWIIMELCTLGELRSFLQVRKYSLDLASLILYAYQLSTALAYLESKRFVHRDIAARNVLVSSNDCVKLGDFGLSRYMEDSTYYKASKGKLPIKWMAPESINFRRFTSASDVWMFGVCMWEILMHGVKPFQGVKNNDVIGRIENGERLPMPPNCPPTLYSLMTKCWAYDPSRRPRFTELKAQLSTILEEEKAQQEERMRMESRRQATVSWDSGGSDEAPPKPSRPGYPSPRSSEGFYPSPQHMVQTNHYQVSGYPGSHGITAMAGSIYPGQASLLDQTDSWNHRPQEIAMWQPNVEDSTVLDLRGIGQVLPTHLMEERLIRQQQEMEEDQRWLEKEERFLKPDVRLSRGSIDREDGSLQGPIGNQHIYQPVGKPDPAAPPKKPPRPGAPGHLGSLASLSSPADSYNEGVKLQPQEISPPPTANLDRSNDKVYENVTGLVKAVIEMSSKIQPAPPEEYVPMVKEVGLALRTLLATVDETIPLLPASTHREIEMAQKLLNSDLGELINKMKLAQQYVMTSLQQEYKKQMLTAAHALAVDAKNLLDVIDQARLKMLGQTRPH

[3] = molecular target: T1, Focal adhesion kinase 1; assay: Inhibition of N-terminal GST-fused human truncated FAK (376 to 1052 residues) expressed in baculovirus expression system using tyrosine kinase peptide as substrate measured after 50 mins in presence of ATP by homogenous time resolved flourescence assay
Target sequence in this assay (Q05397 whole entry): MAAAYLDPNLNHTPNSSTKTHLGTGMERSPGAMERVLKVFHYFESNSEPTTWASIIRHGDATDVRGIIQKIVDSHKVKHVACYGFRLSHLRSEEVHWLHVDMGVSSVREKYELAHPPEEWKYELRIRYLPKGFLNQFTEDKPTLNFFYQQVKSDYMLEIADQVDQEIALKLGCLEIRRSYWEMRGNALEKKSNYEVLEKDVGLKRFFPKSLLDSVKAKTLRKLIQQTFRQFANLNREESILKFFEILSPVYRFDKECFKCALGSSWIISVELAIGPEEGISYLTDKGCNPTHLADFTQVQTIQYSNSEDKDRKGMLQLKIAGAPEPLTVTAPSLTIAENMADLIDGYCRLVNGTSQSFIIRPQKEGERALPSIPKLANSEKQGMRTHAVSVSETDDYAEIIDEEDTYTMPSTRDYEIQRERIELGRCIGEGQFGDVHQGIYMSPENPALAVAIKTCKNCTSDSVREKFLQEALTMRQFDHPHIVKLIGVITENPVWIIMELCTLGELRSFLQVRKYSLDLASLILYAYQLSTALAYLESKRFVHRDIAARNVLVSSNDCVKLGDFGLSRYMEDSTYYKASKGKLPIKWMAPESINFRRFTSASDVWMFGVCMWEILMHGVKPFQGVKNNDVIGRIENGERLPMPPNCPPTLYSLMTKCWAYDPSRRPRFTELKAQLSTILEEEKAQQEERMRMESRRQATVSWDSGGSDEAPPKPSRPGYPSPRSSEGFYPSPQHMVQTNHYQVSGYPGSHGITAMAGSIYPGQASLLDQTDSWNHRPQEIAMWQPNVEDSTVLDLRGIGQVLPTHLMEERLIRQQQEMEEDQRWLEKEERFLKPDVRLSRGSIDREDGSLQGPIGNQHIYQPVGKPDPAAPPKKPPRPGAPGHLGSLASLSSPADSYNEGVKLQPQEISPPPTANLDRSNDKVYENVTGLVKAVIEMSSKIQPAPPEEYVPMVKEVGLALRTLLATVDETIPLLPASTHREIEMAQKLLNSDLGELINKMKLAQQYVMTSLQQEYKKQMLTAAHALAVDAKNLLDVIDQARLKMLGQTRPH

[4] = system: MDA-MB-231; assay: Antiproliferative activity against human MDA-MB-231 cells assessed as cell viability at 2.5 uM measured after 48 hrs by MTT assay (reference value: 100%); format: functional; settings: read-out: Activity
[5] = system: MDA-MB-231; assay: Antiproliferative activity against human MDA-MB-231 cells assessed as cell viability at 0.5 uM measured after 24 hrs by MTT assay (reference value: 100%); format: functional; settings: read-out: Activity
[6] = system: HK-2; assay: Cytotoxicity against human HK2 cells assessed as inhibition of cell proliferation measured after 72 hrs by MTT assay; format: cell-based; settings: HK-2, 72 h
Procedure, shortened: (§2)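 Cells were seeded at 4000–5000/well and held 24 h at 37 °C in 5% CO2. Compounds were added at the indicated final concentrations and incubated 72 h. MTT was added (5 mg/mL in PBS, stated as final) for 4 h at 37 °C. Formazan was dissolved in DMSO and absorbance read at 490 nm. The 50% growth-inhibitory concentration is the mean of three independent experiments ± SE.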

[7] = system: MDA-MB-231; assay: Induction of cell cycle arrest in human MDA-MB-231 cells assessed as accumulation of cells at G2/M phase at 0.4 uM measured after 48 hrs by PI staining based flow cytometry method (reference value: 17.40%); format: functional
[8] = system: A549; assay: Antiproliferative activity against human A549 cells assessed as cell viability at 2.5 uM measured after 24 hrs by MTT assay (reference value: 100%); format: functional; settings: read-out: Activity
[9] = molecular target: Fibroblast growth factor receptor 4 (Homo sapiens) (UniProt P22455); assay: Inhibition of His-tagged human FGFR4 cytoplasmic domain expressed in baculovirus expression system at 1 uM by Selectscreen kinase assay; procedure, shortened: as §1
[10] = system: U-87 MG; assay: Antiproliferative activity against human U-87MG cells assessed as inhibition of cell growth measured after 72 hrs by MTT assay; format: functional, cell-based, U-87MG ATCC; procedure, shortened: as §2
[11] = molecular target: Mitogen-activated protein kinase 1 (Homo sapiens) (UniProt P28482); assay: Inhibition of GST-tagged full length human ERK2 expressed in Escherichia coli at 1 uM by Selectscreen kinase assay; procedure, shortened: as §1
[12] = system: MDA-MB-231; assay: Induction of apoptosis in human MDA-MB-231 cells assessed as viable cells at 0.1 uM incubated for 48 hrs by Annexin V-FITC/PI staining based flow cytometric analysis (reference value: 95.84%); format: functional; settings: read-out: Activity
[13] = system: MDA-MB-231; assay: Antiproliferative activity against human MDA-MB-231 cells assessed as cell viability at 2.5 uM measured after 24 hrs by MTT assay (reference value: 100%); format: functional; settings: read-out: Activity
[14] = system: A549; assay: Antiproliferative activity against human A549 cells assessed as inhibition of cell growth measured after 72 hrs by MTT assay; format: functional, cell-based; settings: A549, 72 h; procedure, shortened: as §2
[15] = system: MDA-MB-231; assay: Antiproliferative activity against human MDA-MB-231 cells assessed as reduction in cell viability measured after 24 to 72 hrs by MTT assay; format: functional, cell-based; settings: dose 0.1-2.5 µM, time 24-72 hrs
[16] = system: MDA-MB-231; assay: Induction of cell cycle arrest in human MDA-MB-231 cells assessed as accumulation of cells at S phase at 0.4 uM measured after 48 hrs by PI staining based flow cytometry method (reference value: 39.17%); format: functional
[17] = system: A549; assay: Antiproliferative activity against human A549 cells assessed as cell viability at 0.5 uM measured after 24 hrs by MTT assay (reference value: 100%); format: functional; settings: read-out: Activity
[18] = system: MDA-MB-231; assay: Induction of apoptosis in human MDA-MB-231 cells assessed as viable cells at 0.2 uM incubated for 48 hrs by Annexin V-FITC/PI staining based flow cytometric analysis (reference value: 95.84%); format: functional; settings: read-out: Activity
[19] = molecular target: Protein kinase C theta type (Homo sapiens) (UniProt Q04759); assay: Inhibition of His-tagged full length human PKC theta expressed in baculovirus expression system at 1 uM by Selectscreen kinase assay; procedure, shortened: as §1
[20] = system: MDA-MB-231; assay: Induction of cell cycle arrest in human MDA-MB-231 cells assessed as accumulation of cells at G0/G1 phase at 0.2 uM measured after 48 hrs by PI staining based flow cytometry method (reference value: 43.43%); format: functional
[21] = system: MDA-MB-231; assay: Induction of apoptosis in human MDA-MB-231 cells incubated for 48 hrs by Annexin V-FITC/PI staining based flow cytometric analysis; format: functional, cell-based; settings: dose 0.1-0.4 µM
[22] = molecular target: Interleukin-1 receptor-associated kinase 4 (Homo sapiens) (UniProt Q9NWZ3); assay: Inhibition of His-tagged full length human IRAK4 expressed in baculovirus expression system at 1 uM by Selectscreen kinase assay; procedure, shortened: as §1
[23] = organism: Homo sapiens; assay: Inhibition of His-tagged human PKA catalytic domain expressed in Escherichia coli expression system at 1 uM by Selectscreen kinase assay; procedure, shortened: as §1
[24] = molecular target: Mast/stem cell growth factor receptor Kit (Homo sapiens) (UniProt P10721); assay: Inhibition of His-tagged human KIT cytoplasmic domain expressed in baculovirus expression system at 1 uM by Selectscreen kinase assay; procedure, shortened: as §1
[25] = system: A549; assay: Antiproliferative activity against human A549 cells assessed as cell viability at 0.1 uM measured after 24 hrs by MTT assay (reference value: 100%); format: functional; settings: read-out: Activity
[26] = system: MDA-MB-231; assay: Induction of apoptosis in human MDA-MB-231 cells assessed as necrotic cells at 0.1 uM incubated for 48 hrs by Annexin V-FITC/PI staining based flow cytometric analysis (reference value: 1.08%); format: functional
[27] = system: Hepatocyte growth factor receptor (Homo sapiens), P08581 [Y1235D]; assay: Inhibition of GST-tagged partial length human MET (956-1390 residues) Y1235D mutant expressed in insect expression system at 1 uM by Selectscreen kinase assay; procedure, shortened: as §1
[28] = Intrinsic clearance in rat liver at 1 uM measured after 60 mins in presence of NADPH by LC-MS/MS analysis; format: ADME; settings: 1 h
Procedure, shortened: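 Rat liver microsomes (0.5 mg/mL) were incubated at 37 °C with 1 μM compound in 100 mM potassium phosphate, pH 7.4, with 10 mM MgCl2. Reaction was started with prewarmed NADPH cofactor and sampled at 0, 5, 10, 20, 30 and 60 min. Protein was precipitated with cold acetonitrile and supernatants analysed by LC-MS/MS to give half-life, 1 h remaining and intrinsic clearance.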

[29] = system: A549; assay: Antiproliferative activity against human A549 cells assessed as reduction in cell viability at 0.1 to 2.5 uM by MTT assay; format: functional, cell-based; settings: dose 0.1-2.5 µM, time 24-72 hrs, TDE = time-dependent effect
[30] = system: MDA-MB-231; assay: Induction of cell cycle arrest in human MDA-MB-231 cells assessed as accumulation of cells at G2/M phase at 0.2 uM measured after 48 hrs by PI staining based flow cytometry method (reference value: 17.40%); format: functional

Chain of Mitogen-activated protein kinase 1 (Homo sapiens) (P28482 whole entry): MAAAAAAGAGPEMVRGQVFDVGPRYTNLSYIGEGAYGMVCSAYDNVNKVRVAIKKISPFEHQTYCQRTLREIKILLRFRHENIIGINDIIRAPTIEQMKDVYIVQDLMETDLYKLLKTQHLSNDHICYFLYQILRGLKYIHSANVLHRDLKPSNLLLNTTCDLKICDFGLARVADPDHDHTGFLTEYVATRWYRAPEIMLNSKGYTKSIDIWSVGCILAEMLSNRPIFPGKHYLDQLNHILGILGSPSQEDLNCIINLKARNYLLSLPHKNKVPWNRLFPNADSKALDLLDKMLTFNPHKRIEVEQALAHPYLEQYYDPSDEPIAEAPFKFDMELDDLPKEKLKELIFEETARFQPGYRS
Chain of Protein kinase C theta type (Homo sapiens) (Q04759 whole entry, looked up): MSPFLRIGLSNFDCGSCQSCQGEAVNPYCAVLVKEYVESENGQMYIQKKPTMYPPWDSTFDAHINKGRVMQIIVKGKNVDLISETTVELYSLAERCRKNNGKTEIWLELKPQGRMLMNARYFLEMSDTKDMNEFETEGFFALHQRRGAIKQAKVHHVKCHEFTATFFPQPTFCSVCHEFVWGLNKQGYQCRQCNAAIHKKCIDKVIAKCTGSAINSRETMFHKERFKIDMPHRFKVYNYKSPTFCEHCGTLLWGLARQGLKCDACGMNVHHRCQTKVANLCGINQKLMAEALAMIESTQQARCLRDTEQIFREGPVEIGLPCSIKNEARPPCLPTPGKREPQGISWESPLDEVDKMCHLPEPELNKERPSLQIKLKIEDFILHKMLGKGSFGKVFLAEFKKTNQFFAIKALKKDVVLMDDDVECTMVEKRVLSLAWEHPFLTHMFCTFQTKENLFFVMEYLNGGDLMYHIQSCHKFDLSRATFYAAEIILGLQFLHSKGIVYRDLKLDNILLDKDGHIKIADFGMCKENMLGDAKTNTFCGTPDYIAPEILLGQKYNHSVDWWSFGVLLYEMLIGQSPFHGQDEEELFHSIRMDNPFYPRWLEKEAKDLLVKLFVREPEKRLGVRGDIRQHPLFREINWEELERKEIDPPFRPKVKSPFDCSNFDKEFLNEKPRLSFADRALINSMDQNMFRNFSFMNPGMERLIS
Chain of Mast/stem cell growth factor receptor Kit (Homo sapiens) (P10721 whole entry, the tested form may be a part): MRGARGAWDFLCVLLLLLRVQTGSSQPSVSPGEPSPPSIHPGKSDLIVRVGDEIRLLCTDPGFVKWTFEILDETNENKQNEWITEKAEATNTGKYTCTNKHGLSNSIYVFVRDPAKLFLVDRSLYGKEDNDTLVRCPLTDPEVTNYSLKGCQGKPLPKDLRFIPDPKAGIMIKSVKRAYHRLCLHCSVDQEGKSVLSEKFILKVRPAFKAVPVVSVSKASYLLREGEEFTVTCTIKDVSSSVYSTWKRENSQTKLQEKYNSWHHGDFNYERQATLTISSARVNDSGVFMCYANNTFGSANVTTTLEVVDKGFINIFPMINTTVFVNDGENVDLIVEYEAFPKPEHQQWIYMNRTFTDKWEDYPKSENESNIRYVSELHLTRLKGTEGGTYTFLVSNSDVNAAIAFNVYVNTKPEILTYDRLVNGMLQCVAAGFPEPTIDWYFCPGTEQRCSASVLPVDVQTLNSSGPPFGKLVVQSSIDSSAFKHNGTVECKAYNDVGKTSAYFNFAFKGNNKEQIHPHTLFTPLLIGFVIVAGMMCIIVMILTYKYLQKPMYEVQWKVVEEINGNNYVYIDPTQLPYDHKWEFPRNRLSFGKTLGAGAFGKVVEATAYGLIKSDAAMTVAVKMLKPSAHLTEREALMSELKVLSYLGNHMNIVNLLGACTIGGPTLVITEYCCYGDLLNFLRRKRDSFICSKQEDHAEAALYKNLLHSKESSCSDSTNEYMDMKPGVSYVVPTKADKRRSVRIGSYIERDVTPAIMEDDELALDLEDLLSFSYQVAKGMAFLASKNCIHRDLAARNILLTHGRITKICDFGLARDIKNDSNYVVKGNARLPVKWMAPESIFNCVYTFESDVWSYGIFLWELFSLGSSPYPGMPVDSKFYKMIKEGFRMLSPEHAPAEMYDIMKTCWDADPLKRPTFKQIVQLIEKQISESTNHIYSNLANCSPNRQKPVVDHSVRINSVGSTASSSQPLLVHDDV
Chain of Fibroblast growth factor receptor 4 (Homo sapiens) (P22455 22-802 limits assumed): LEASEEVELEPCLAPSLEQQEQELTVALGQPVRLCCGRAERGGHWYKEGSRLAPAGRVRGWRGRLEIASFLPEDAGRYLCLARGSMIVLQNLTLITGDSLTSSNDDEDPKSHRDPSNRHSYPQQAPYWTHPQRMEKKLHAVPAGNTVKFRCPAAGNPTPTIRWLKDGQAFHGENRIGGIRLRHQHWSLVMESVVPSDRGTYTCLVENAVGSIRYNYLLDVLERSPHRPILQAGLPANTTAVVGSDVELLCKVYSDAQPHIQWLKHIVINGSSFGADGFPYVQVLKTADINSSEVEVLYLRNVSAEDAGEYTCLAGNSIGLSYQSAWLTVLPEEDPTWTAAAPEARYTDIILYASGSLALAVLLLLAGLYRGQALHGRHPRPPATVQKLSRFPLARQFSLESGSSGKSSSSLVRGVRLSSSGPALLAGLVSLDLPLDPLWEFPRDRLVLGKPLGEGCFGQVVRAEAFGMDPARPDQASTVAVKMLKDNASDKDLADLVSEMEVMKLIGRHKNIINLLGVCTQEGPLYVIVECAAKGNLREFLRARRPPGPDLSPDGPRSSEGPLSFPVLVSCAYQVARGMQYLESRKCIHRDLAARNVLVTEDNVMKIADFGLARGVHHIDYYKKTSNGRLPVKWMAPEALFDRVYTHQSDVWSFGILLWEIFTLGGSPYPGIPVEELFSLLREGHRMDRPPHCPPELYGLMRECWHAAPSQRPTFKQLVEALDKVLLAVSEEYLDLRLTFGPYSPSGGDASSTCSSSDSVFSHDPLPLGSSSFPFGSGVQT

Work on `COc1ccccc1-c1csc2cnc(Nc3ccc(C(=O)NC4CCNCC4)c(F)c3)nc12` yielded an Activity [1] of 45.25%, an inhibition [2] of 100% and an IC50 [3] of 28.2 nM. The viability at 2.5 µM [4] was 11.9%, the viability at 0.5 µM [5] was 73.7% and the IC50 [6] was 3320 nM. It also gave an Activity [7] of 3.55%, a viability at 2.5 µM [8] of 51.5% and an inhibition [9] of 66%. It also gave an IC50 [10] of 160 nM, an inhibition [11] of 1% and a viability at 0.1 µM [12] of 85.5%. For the same molecule, the viability at 2.5 µM [13] was 52.2%, the IC50 [14] was 270 nM and the Activity [15] was “Dose-dependent effect”. The Activity [16] was 40.18%, the viability at 0.5 µM [17] was 79.1% and the viability at 0.2 µM [18] was 75%. For the same molecule, the inhibition [19] was 48%, the Activity [20] was 51.4% and the Activity [21] was “Dose-dependent effect”. For the same molecule, the inhibition [22] was 72%, the inhibition [23] was 63% and the inhibition [24] was 41%. It also gave a viability at 0.1 µM [25] of 96.4%, an Activity [26] of 2.97% and an inhibition [27] of 72%. The CLH [28] was 18.6 µL/min/mg, the Activity [29] was “Tde” and the Activity [30] was 9.49%.
